# Screening results as filed in PubChem.
# PfM18AAP inh: PfM18AAP inhibitors, malaria aminopeptidase, primary screen, biochemical, QFRET, recombinant enzyme; M18 aspartyl aminopeptidase (Plasmodium falciparum 3D7); H-Glu-NHMec fluorogenic cleavage; inhibition, % at 7.35 µM; 290,000 tested, 1.2% active;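 active = inhibition above the campaign mean inhibition over all tested compounds plus 3 SD, cut at about 28% in these data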
# CTSL1 counter: Fasciola hepatica cathepsin L1 inhibitors, primary screen, counter-screen for PFM18AAP inhibitor project, biochemical, QFRET, fluorogenic peptide substrate; recombinant F. hepatica cathepsin L1, Z-Leu-Arg-MCA fluorescence; inhibition, % at 5.96 µM; 300,000 tested, 0.49% active;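 active = inhibition above the mean of all tested compounds plus 3 SD, set per screening campaign, cut at about 17% in these data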
# FXN GAA850 act: FXN promoter activators, primary screen, cell-based, luciferase luminescence, HEK293 lucGAA850. HEK293 lucGAA850 FXN promoter luciferase reporter, 24 h; percent of 10 µM SAHA response. activation, % at 6 µM. 360,000 tested, 0.56% active;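 active = activation above the average of all compounds screened plus 3 SD, cutoff fixed separately per campaign, cut at about 7.5% in these data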
# AHR activator: AHR activators, primary screen, cell-based, luminescence, luciferase reporter, human | Aryl hydrocarbon receptor (Homo sapiens), P35869 | AHR-responsive luciferase reporter cells | activation, % at 5 µM | 320,000 tested, 2.5% active; in the data active = activation above about 47%
# Target sequence (P35869 whole entry, looked up): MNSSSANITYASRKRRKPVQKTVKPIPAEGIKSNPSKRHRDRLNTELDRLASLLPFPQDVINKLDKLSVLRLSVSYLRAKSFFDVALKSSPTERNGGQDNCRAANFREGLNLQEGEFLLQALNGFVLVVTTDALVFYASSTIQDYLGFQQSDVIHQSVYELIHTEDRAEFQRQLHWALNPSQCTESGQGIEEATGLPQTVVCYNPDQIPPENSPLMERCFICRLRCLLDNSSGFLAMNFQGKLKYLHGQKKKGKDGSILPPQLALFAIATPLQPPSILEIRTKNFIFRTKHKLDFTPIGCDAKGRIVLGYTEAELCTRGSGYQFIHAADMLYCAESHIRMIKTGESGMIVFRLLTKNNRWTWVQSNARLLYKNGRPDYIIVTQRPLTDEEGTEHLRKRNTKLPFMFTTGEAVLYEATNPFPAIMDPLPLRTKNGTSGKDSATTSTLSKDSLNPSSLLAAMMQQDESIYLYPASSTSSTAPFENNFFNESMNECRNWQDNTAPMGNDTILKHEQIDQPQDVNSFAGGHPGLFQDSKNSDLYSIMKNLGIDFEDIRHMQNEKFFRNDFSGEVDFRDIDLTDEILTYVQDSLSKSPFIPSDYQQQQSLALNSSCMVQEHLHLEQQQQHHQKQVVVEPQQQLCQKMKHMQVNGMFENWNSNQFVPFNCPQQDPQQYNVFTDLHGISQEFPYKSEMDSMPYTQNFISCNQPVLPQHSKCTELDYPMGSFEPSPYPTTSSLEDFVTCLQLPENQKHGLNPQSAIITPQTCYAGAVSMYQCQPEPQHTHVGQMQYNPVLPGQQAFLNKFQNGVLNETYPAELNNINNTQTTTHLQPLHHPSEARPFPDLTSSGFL
# HDAC3 inh: HDAC3 deacetylase inhibitors, primary screen, biochemical, fluorescence, cell-free homogeneous; recombinant HDAC3, fluorogenic peptide/trypsin coupled; inhibition, % at 8.3 µM; 320,000 tested, 0.15% active; AID 2718, 2010; in the data active = inhibition above about 26%, passing the limit was not always enough
# SENP1 FRET inh: human SENP1 catalytic domain inhibitors, primary screen, biochemical, FRET, uHTS; Sentrin-specific protease 1 (Homo sapiens), Q9P0U3; recombinant SENP1 catalytic domain, CyPet-SUMO1-YPet FRET cleavage; inhibition, % at 10 µM; 360,000 tested, 0.21% active; AID 624204, 2012;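 active = inhibition at least 30% at 10 µM, raw YFP signal under a set limit, fluorescence ratio 0.5 to 1.5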
#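 system = hSENP1 catalytic domain, recombinant | reagent = SFCypet-SUMO1-SFYpet substrate at 25 nM | doses = one dose per compound, 10 µM, 0.5% DMSO | incubation = enzyme reaction for 50 min at room temperature, dark | measured by = FRET, CFP and YFP emission | controls = no-enzyme low, enzyme-DMSO high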
# GAA30 counter: GAA30 FXN promoter activators, confirmation, counter-screen for GAA850 frataxin promoter activator project, cell-based, luminescence, HEK293, lucGAA30, triplicate. activation, % at 6 µM. shares compounds with FXN GAA850 act. 1,900 tested, 66% active. HEK293 lucGAA30 FXN promoter luciferase, 24 h; DMSO = 0%, 5 µM ipriflavone = 100%;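 active = mean activation above the mean of solvent-only control wells plus 3 SD, cut at about 22% in these data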;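 note: counterscreen of GAA850 promoter hits where activity marks nonselective or luminescence artifacts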
# GAA850 confirm: FXN GAA850 promoter activators in reporter cells, confirmation, cell-based, luminescence, HEK293 lucGAA850, triplicate; HEK293 lucGAA850 FXN promoter luciferase reporter, 24 h; 100% = activation by SAHA; AID 588351, 2011; 1,900 tested, 86% active; activation, % at 6 µM; shares compounds with FXN GAA850 act;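 active = mean activation above a set limit taken from the primary screen, cut at about 8% in these data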
# Numbers stand for hits; . = inactive; / = no result shown. Shown are actives, neighbours in structure and some others; about 4.2% of the full set was active somewhere.
SMILES,PfM18AAP inh,CTSL1 counter,FXN GAA850 act,AHR activator,HDAC3 inh,SENP1 FRET inh,GAA30 counter,GAA850 confirm
Nc1[nH]n2c(=O)cc(-c3ccccc3)nc2c1N=Nc1ccc2c(c1)OCO2,.,.,/,.,.,/,/,/
c1ccc(Cn2cnc3ccccc32)cc1,.,.,11,.,.,.,120,44
CC(C)CNC(=O)c1ccccc1NC(=O)c1ccccc1N(C)S(=O)(=O)c1ccccc1,.,.,13,.,.,.,.,.
CN(CC(=O)O)S(=O)(=O)c1cc(Cl)ccc1Cl,.,.,.,.,.,.,/,/
Cc1ccc(C(=O)NC(=S)NCc2ccccc2)cc1Br,/,.,.,.,.,.,/,/
CC(=O)Nc1cc(-c2cccc(F)c2)cn2c(-c3ccc(F)cc3)cnc12,/,/,.,/,/,.,/,/
COc1ccc(-c2csc(N3C(=N)SCC3=O)n2)cc1,.,.,10,.,.,.,96,28
O=C(CSc1nnc(-c2ccncc2)o1)Nc1cc(Cl)ccc1C(=O)O,/,/,.,.,.,.,/,/
CCOC(=O)C(CCc1ccccn1)c1ccccc1 (centres undefined),/,/,.,/,/,.,/,/
O=C(COC(=O)c1c[nH]c(=O)[nH]c1=O)Nc1ccccc1Br,.,.,.,.,/,.,/,/
Cc1cccc(Nc2nc(-c3sc(C)nc3C)cs2)c1,.,.,8.5,70,.,.,97,32
COCCCNC(=O)C[C@@H]1C[C@@]2(C(=O)OC)CC(C)(C)CC=C2N(Cc2ccccc2)C1=O,/,/,/,/,/,.,/,/
Cc1ccc(Cn2c(/C=C/c3ccco3)nc3ccccc32)cc1,.,.,8.0,.,.,.,108.8,43.8
O=C1C(Nc2ccc(O)cc2)=C/C(=N/S(=O)(=O)c2cccs2)c2ccccc21,.,/,.,/,/,.,/,/
O=C(Oc1c(CN2CCOCC2)cc(Cl)c2cccnc12)c1ccccc1F,.,.,7.7,.,.,.,.,14
CN(C)c1nc(N)nc(CSc2nc3cc(Cl)ccc3o2)n1,.,.,8.3,.,.,.,48,27
C/C(=N\OC(=O)c1ccc(Cl)cc1)c1sc(-c2ccccc2)nc1C,.,.,.,.,.,.,/,/
O=C(C1COc2ccccc2O1)N1CCc2ccccc21 (centres undefined),.,.,8.0,.,.,.,73,32
CC1S/C(=N/N=C2CCC(C(C)(C)C)CC2)NC1=O (centres undefined),.,.,14,.,.,.,28,7.6
CCc1nc2ccc(C(=O)NCCN3CCNC3=O)cn2c1N(CC)Cc1cccc(Br)c1,/,/,15,/,/,.,.,.
NC(=O)c1ccccc1NC(=O)COc1ccc2c(c1)OCO2,.,.,.,.,.,.,/,/
Cc1[nH]c2ccccc2c1C(=O)CSc1cccc[n+]1[O-],.,.,.,.,.,.,/,/
O=C(Nc1ccccc1[N+](=O)[O-])C1=C(O)CCn2c1nc1ccccc12,.,.,9.2,.,.,.,.,15.6
O=C(C[C@H]1C=C[C@@H](NC(=O)Cc2cccnc2)[C@@H](CO)O1)NCc1ccc2c(c1)OCO2,/,/,/,/,/,.,/,/
CCCC(CC)Sc1nc2c([nH]1)c(=S)n(C)c(=O)n2C (centres undefined),/,/,15.0,/,/,.,.,13.8
O=c1c(Br)ccc(Br)cc1Br,/,/,.,/,/,.,/,/
